This is a sample that favours compounds with a hit; in the whole collection about 2% have one here.
PfM18AAP inh-1: PfM18AAP enzyme inhibition | recombinant PfM18AAP, H-Glu-NHMec fluorogenic cleavage | inhibition, % at 7.35 µM | hit rate 1.2% among 290,000 | AID 1822;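 active = inhibition above the campaign mean inhibition over all tested compounds plus 3 SD, cut at about 28% in these data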
TNF necrop inh: blocks TNF-alpha induced death of Jurkat FADD-/- cells; Jurkat FADD-/- TNF necroptosis rescue, ATP luminescence, 24 h; 0 = TNF only, 100 = no-TNF cells; activation (protection from cell death), % at 10 µM; hit rate 0.068% among 220,000;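 active = activation, meaning protection from cell death, of at least 50% relative to plate controls; inactive = activation below 50%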;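 note: necroptosis triggered by 40 ng/mL TNF-alpha added together with compound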
L929 necroptosis: L929 zVAD cell death inhibition; L929 zVAD necroptosis rescue, ATP luminescence, 24 h; with zVAD 60 µM; viability rescue, % at 10 µM; hit rate 0.38% among 220,000; AID 1377;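 active = activation, scaled between plate controls, above about 75%, limit read from the data; inactive = activation under that limit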
Hep lipid drop: hepatic lipid droplet formation modulation; AML12 mouse hepatocytes, oleate lipid droplets, BODIPY imaging; inhibition, % at 6.5 µM; hit rate 0.4% among 240,000;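 active = lipid droplet intensity inhibited by at least 50%, with more than 500 cells counted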
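Technique: fluorescence imaging, 20x objective, two fields per well / Assay system: AML12 hepatocytes (mouse) / Measure: % inhibition of lipid droplet signal / Doses: 6.5 µM single-point dosing / Incubation: overnight exposure / Reagent: 100 µM oleic acid challenge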
TbHK1 inh: T. brucei hexokinase 1 inhibition; recombinant TbHK1, G6PDH-coupled NADH A340; inhibition, % at 10 µM; hit rate 0.11% among 220,000; AID 1430;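 active = inhibition of 50% or more in the single-dose primary screen; inactive = inhibition below 50%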
RBBP9 inhibitor: human RBBP9 hydrolase inhibition | O75884 | recombinant RBBP9, FP-Rh probe fluorescence polarization | inhibition, % at 7.94 µM | hit rate 0.2% among 220,000 | AID 1515;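 active = inhibition above the campaign mean of all tested compounds plus 3 SD, cut at about 14% in these data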
Target sequence (O75884 whole entry, looked up): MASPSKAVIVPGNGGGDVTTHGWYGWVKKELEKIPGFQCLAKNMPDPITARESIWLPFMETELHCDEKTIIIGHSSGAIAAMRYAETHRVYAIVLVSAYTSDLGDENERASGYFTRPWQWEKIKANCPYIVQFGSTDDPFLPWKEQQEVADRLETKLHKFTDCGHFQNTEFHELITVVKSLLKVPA
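Test system: recombinant human RBBP9. Quantity: 2.5 µM RBBP9 dispensing solution, before mixing. Detection: FP readout at 525/598 nm. Reagent: Serine-hydrolase probe FP-Rh, 375 nM pre-mixing. Measure: % inhibition. Control set: DMSO-treated enzyme wells and wells lacking RBBP9. Buffer or medium: Tris-NaCl-Pluronic buffer, pH 8.0. Times: preincubation 30 min plus labeling 45 min at 25 °C.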
PfM18AAP inh-2: PfM18AAP inhibition, confirmation; shares compounds with PfM18AAP inh-1; recombinant PfM18AAP, H-Glu-NHMec fluorogenic cleavage; inhibition, % at 7.35 µM; hit rate 28% among 2,400;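 active = mean inhibition over replicate wells above the hit cutoff set for the earlier primary screen, cut at about 29% in these data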
CTSL1 counter: Cathepsin L (human) inhibition, confirmation; shares compounds with PfM18AAP inh-1; inhibition, % at 5.96 µM; purified cathepsin L1, Z-Leu-Arg-MCA fluorescence; 2,400 tested, under 10 active;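 active = average inhibition across replicates above the hit cutoff set in the earlier primary screen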
Target sequence (P07711 whole entry, looked up): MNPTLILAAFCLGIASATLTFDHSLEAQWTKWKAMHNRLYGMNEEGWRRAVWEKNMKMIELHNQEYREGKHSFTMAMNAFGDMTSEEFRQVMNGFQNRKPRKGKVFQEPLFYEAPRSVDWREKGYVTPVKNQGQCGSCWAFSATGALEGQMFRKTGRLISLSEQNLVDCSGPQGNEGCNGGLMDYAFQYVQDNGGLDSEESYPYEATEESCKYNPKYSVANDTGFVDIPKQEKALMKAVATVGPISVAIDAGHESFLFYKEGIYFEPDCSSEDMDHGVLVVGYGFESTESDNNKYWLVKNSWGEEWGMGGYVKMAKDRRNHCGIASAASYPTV
Numbers stand for hits; . = inactive; / = no result shown.

SMILES	PfM18AAP inh-1	TNF necrop inh	L929 necroptosis	Hep lipid drop	TbHK1 inh	RBBP9 inhibitor	PfM18AAP inh-2	CTSL1 counter
CN(C)/C=C(/C(=O)c1ccc(Cl)cc1)n1cncn1	40.3	.	.	/	.	.	.	.
CCOc1ccccc1NC(=O)CCS(=O)(=O)c1ccc2c(c1)CCN2C(C)=O	.	/	/	.	/	/	/	/
CS/C(=N\S(=O)(=O)c1cccs1)Nc1ccc(Br)cc1F	.	.	.	.	.	.	/	/
Cc1nc2ncnn2c(N2CCN(C(=O)Cc3cccs3)CC2)c1C	.	.	.	.	.	.	/	/
CCN(CC)C(=O)CSc1ncnc2c(-c3cccs3)nsc12	.	.	.	.	.	.	/	/
FC(F)(F)c1cnc(Sc2ncn[nH]2)c(Cl)c1	92	.	.	.	.	.	83	.
CCCCNC(=O)NC1(C(F)(F)F)Oc2ccccc2O1	81	.	.	.	.	.	.	.
CCOC(=O)Cc1csc(NC(=O)CC(C)(C)C)n1	.	.	.	/	.	.	/	/
Cc1nn(C)cc1-c1n[nH]c(=S)n1-c1ccc(F)cc1	35	.	.	.	.	.	.	.
CCc1ccc(C(C(=O)NC2CCCCC2)N(C(=O)c2csnn2)C2CC2)cc1 (stereo unspecified)	.	/	/	.	/	/	/	/
Fc1ccc(Nc2nc(N3CCOCC3)nc(N3CCOCC3)n2)cc1	.	/	/	.	/	/	/	/
Nn1cnnc1N/N=C/c1ccc(Cl)c([N+](=O)[O-])c1	56.6	.	.	.	.	.	.	.
CCOc1ccccc1/C=C(\NC(=O)c1ccccc1)C(=O)NCCC(=O)O	.	.	.	.	.	.	/	/
Fc1ccc(/C=N/n2cnn(Cc3ccccc3Cl)c2=S)cc1	41	.	.	.	.	.	.	.
O=c1[nH][nH]c(=S)n1-c1ccccc1C(F)(F)F	61	.	.	.	.	.	.	.
COCCCNC(=S)NNC(=S)NCCCOC	32	.	.	.	.	.	.	.
O=C(COc1ccc(Cl)cc1)Nc1nc(-c2ccncc2)cs1	35	/	/	.	/	/	.	.
CCCc1cc(=O)oc2c(CN3CCOCC3)c(O)ccc12	.	.	.	/	.	.	/	/
CCCOC(=O)Nc1ccc(S(=O)(=O)Nn2cnnc2)cc1	48	.	.	/	.	.	51	.
CCC(=O)/C=C1/Sc2ccccc2N1CC	54	.	.	.	.	.	.	.
COCCN1C=C(C(=O)OC)C(c2cc3c(cc2Br)OCO3)C(C(=O)OC)=C1	.	.	.	.	.	.	/	/
O=c1[nH]ncn1-c1ccccc1C(F)(F)F	.	.	.	.	.	.	/	/
COc1cccc(NC(=O)NNC(=O)CCc2ccc(O)c(O)c2)c1	73.2	/	/	.	/	/	52.0	.
CCNC(=O)NC(=O)C(C)Sc1nc2ccccc2n1CC(C)C (stereo unspecified)	.	.	.	/	.	.	/	/
CC(C)(C)c1cc(C(=O)N/N=C/c2ccc(-c3ccccc3[N+](=O)[O-])o2)n[nH]1	48	/	/	.	/	/	.	.
SMILES	PfM18AAP inh-1	TNF necrop inh	L929 necroptosis	Hep lipid drop	TbHK1 inh	RBBP9 inhibitor	PfM18AAP inh-2	CTSL1 counter
CCOC(=O)/C(=C/C=C1\Sc2ccccc2N1CC)C(C)=O	43	.	.	.	.	.	.	.
O=[N+]([O-])c1cc2c(cc1/C=N/NS(=O)(=O)c1ccc(Br)cc1)OCO2	50	.	.	.	.	.	.	.
O=c1cc2c(=O)oc3cc(O)c(O)oc3c2c(O)c1O	59	.	.	.	.	.	31	.
O=C1CC(c2ccccc2)Cc2nc3nc(C(F)(F)F)nn3cc21 (stereo unspecified)	.	.	.	.	.	.	/	/
CCOC(=O)COc1ccc(C(c2c(C)[nH][nH]c2=O)c2c(C)[nH][nH]c2=O)cc1	34	/	/	.	/	/	.	.
CCOC(=O)c1oc2c(O)c(O)ccc2c(=O)c1-c1nncn1-c1ccccc1	46	.	.	.	.	.	.	.
CCOC(=O)N1CCN(S(=O)(=O)c2c(C)nc3scc(C)n3c2=O)CC1	.	/	/	.	/	/	/	/
CC(/C=N/n1c(-c2ccc(C)cc2)n[nH]c1=S)=C\c1ccco1	.	.	.	.	.	.	/	/
CCCCN1CC(=O)N2[C@H](c3ccc(OC)cc3)[C@@H]3C(=O)N(CC)C(=O)[C@@H]3[C@]2(C)C1=O	.	/	/	.	/	/	/	/
O=C(/C=C/c1cccs1)Nc1cccc(NC(=O)/C=C/c2cccs2)n1	.	.	.	.	.	.	/	/
O=C(Nc1ccc(Cl)cc1-c1nc2ccccc2s1)c1ccco1	.	.	.	/	.	.	/	/
Cc1ccc(S(=O)(=O)N2CC=C(c3ccc(F)cc3)CC2)cc1	76	.	.	.	.	.	.	.
CCOC(=O)c1oc2c(C)c(O)ccc2c(=O)c1-c1nncn1-c1ccccc1	.	.	.	/	.	.	/	/
